Test results reported in ChEMBL document CHEMBL1152560, “Substituted 2-arylbenzothiazoles as kinase inhibitors: hit-to-lead optimization” (Bioorg Med Chem, 2009).

Assays:
[1] = target: Platelet-derived growth factor receptor beta (Homo sapiens, UniProt P09619); test: Inhibition of PDGFRbeta in human HCT116 cells by cellular phosphorylation assay; format: cell-based, HCT-116
Summary of the method: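 Cells expressing PDGFRβ were treated with compound, then stimulated to give maximal autophosphorylation in controls. Cells were lysed, and receptor phosphorylation was quantified by sandwich ELISA with a receptor-specific capture antibody and an anti-phosphotyrosine antibody. EC50 from a sigmoidal curve relative to the stimulated high control. Nine concentrations, 1 nM–10 μM in half-log steps, each in duplicate.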

[2] = target: Epidermal growth factor receptor (Homo sapiens, UniProt P00533); test: Inhibition of EGFR in human HCT116 cells by cellular phosphorylation assay
Sequence of Epidermal growth factor receptor (P00533 whole entry): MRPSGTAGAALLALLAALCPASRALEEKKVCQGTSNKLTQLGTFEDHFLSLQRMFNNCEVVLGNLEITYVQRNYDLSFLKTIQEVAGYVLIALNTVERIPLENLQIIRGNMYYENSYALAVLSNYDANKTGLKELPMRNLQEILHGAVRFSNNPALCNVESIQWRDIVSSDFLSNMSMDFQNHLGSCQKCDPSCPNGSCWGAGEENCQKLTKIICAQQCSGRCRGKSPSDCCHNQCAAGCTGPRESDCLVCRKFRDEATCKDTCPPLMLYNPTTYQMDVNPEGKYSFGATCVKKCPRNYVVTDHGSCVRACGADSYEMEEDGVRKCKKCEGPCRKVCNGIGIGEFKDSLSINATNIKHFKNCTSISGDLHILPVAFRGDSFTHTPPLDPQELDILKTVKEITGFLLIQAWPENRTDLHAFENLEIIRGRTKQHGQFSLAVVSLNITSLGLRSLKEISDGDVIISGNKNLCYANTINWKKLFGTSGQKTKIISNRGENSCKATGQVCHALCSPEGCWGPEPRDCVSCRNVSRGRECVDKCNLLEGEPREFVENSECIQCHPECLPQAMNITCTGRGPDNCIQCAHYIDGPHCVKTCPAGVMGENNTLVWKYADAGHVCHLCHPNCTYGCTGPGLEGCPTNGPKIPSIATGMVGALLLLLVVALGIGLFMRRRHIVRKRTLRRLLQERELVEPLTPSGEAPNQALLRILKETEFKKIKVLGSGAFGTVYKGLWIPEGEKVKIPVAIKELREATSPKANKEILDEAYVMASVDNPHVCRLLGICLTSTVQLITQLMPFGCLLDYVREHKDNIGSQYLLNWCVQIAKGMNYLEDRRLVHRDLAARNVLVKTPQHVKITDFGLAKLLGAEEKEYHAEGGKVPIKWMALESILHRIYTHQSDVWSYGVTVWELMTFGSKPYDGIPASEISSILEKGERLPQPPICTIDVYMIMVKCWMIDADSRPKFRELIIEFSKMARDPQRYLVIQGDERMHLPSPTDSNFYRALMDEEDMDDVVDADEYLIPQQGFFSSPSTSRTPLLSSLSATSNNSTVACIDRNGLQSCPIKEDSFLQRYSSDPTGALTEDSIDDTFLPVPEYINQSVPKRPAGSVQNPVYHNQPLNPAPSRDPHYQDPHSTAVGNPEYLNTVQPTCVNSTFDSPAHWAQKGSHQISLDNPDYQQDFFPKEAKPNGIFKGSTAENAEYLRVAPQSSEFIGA

Sequence of Platelet-derived growth factor receptor beta (P09619 whole entry): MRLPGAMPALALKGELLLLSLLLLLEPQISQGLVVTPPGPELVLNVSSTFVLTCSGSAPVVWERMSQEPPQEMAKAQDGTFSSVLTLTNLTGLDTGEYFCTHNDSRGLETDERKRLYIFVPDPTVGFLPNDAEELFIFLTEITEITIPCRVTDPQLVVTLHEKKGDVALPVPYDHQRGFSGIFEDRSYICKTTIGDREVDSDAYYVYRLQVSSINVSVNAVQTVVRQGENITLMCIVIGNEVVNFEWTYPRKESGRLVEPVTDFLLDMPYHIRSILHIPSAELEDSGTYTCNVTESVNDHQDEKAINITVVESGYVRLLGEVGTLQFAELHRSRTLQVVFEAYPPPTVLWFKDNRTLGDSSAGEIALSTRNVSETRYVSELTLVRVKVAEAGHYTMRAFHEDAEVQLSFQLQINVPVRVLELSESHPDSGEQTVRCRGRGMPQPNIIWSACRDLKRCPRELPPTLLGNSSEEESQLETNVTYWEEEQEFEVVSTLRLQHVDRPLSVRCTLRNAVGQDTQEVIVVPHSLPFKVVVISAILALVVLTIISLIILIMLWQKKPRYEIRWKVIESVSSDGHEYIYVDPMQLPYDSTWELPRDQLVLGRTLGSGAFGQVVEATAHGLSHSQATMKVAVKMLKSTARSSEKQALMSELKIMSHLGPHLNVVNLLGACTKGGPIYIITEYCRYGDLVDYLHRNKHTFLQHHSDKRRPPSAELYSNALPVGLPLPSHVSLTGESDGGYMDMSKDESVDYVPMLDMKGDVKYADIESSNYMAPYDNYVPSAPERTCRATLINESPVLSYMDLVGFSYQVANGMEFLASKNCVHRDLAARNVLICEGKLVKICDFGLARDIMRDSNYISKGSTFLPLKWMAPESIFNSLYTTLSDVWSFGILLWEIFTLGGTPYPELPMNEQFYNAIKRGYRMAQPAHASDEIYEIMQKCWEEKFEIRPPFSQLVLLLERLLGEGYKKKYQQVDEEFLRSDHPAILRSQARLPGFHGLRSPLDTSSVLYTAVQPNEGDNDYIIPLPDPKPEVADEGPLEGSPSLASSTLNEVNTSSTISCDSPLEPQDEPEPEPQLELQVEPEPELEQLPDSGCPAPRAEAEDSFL

Row | EC50 [1] | EC50 [2] | Compound
1 | 2000 nM |  | COc1cc2c(Oc3ccc(-c4nc5ccccc5s4)cc3)ncnc2cc1OCCCN1CCCC1
2 | 170 nM |  | COc1cc2c(Oc3ccc(-c4nc5ccccc5s4)cc3)ncnc2cc1OCCCN1CCN(C)CC1
3 |  | > 10000 nM | COc1cc2c(Oc3ccc(-c4nc5ccccc5s4)cc3F)ncnc2cc1OCCCN1CCN(C)CC1
